Screening results deposited in PubChem BioAssay by several laboratories.
This is a sample that favours compounds with a hit; in the whole collection about 2.9% have one here.
HTRA1 inhibitor = HTRA1 serine protease inhibitors, primary screen, biochemical, fluorescence polarization, HTS | recombinant HTRA1, FP-rhodamine activity-based probe | inhibition, % at 5.96 µM | Q92743 | 340,000 tested, 0.5% active; in the data active = inhibition above about 36%;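 note: 0% = enzyme with DMSO and 100% = wells lacking enzyme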
SIAE inh = human SIAE inhibitors, primary screen, biochemical, fluorescence polarization, FP-Rh probe, 1536-well HTS | inhibition, % at 9.66 µM | SIAE FP-Rh probe binding | Sialate O-acetylesterase (Homo sapiens), Q9HAT2 | 370,000 tested, 0.69% active;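 active = inhibition above a cutoff: mean of compounds within the control limits plus 3 SD of those, cut at about 17% in these data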;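 note: 0% = plate median of compound wells and 100% = probe without SIAE protein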
TCR CD3 inh = inhibitors of human TCR-CD3 interaction, primary screen, biochemical, fluorescence, TAMRA-labeled TCR probe. T-cell receptor (TCR). 360,000 tested, 0.37% active. inhibition, % at 9.4 µM; in the data active = inhibition above about 19%;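 note: recombinant mutant TCR 2C K166C tagged with TAMRA read by polarization; 0% = receptor in buffer alone and 100% = receptor with positive control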
mABHD4 FP = ABHD4 inhibitors, primary screen, biochemical, fluorescence polarization, mouse; (Lyso)-N-acylphosphatidylethanolamine lipase (Mus musculus), Q8VD66; purified mABHD4, FP-Rh probe fluorescence polarization; inhibition, % at 8.92 µM; 370,000 tested, 0.54% active; AID 720543, 2013;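 active = inhibition exceeding the mean over every tested compound plus 3 SD, cut at about 30% in these data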;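 note: 0% = plate median of compound wells and 100% = S159A mutant with DMSO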
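Doses – 8.92 µM, single dose · Material – wild-type mouse ABHD4 protein · Replication – single well per compound (singlicate) · Measure – percent inhibition of probe binding, normalized to plate controls · Schedule – 45 min compound pre-incubation plus 60 min probe step, 25 °C · Detection – fluorescence polarization with parallel and perpendicular emission, 525/598 nm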
PRMT1 inh = PRMT1 methyltransferase inhibitors, primary screen, biochemical, fluorescence polarization | 370,000 tested, 1.3% active | Protein arginine N-methyltransferase 1 (Homo sapiens), Q99873 | recombinant PRMT1, activity-based probe fluorescence polarization | inhibition, % at 2.79 µM;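 active = inhibition above about 21% made by adding two undisclosed values, limit read from the data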
Target sequence (Q99873 whole entry, looked up): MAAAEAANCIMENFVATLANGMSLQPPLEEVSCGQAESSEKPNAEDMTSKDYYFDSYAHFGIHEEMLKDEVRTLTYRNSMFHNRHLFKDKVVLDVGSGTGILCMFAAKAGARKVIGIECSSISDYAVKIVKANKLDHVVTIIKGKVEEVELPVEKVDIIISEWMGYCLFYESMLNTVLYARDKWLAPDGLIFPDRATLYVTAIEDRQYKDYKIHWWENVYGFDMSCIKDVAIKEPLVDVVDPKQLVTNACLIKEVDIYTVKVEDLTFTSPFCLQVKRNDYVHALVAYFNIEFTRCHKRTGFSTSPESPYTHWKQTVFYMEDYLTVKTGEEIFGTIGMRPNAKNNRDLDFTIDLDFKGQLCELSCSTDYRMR
ATG4B inhibitor = ATG4B protease inhibitors, primary screen, biochemical, fluorescence, uHTS; Cysteine protease ATG4B (Homo sapiens), Q9Y4P1; ATG4B cleavage of LC3-PLA2, NBD-HPC fluorescence, 1 h; inhibition, % at 8.33 µM; 340,000 tested, 0.51% active; in the data active = inhibition above about 40%
PRMT1 inh conf = PRMT1 methyltransferase inhibitors, confirmation, biochemical, fluorescence polarization, triplicate; shares compounds with PRMT1 inh; recombinant His-PRMT1, activity-based probe fluorescence polarization; inhibition, % at 2.79 µM; 3,300 tested, 42% active;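 active = mean inhibition across replicates above the hit cutoff derived for the earlier primary screen, cut at about 22% in these data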
* marks the source's active call; other numbers are inactive results; x = no result given.

SMILES	HTRA1 inhibitor	SIAE inh	TCR CD3 inh	mABHD4 FP	PRMT1 inh	ATG4B inhibitor	PRMT1 inh conf
Cc1c(O)nc(SCC(=O)Nc2nccs2)n(-c2ccccc2F)c1=O	1	3	8	6	28*	-1	18
CCOc1ccc(N2C(=O)C3Sc4[nH]c(=O)sc4C(/C=C/c4ccccc4)C3C2=O)cc1 (configuration not stated)	-3	9	-6	5	27*	18	3
C=CCc1c(C)[nH]c(=S)c(C#N)c1C	-14	-7	6	6	32*	-6	53*
CC(COc1cccc(C(F)(F)F)c1)CN1CCC(C(O)(c2ccccc2)c2ccccc2)CC1 (configuration not stated)	x	0	x	12	2	x	x
C[C@@H]1ON(C)[C@H]2C[C@H]3c4[nH]c5c(-c6ccccc6)cccc5c4CCN3C[C@@H]12	x	4	-1	3	-3	x	x
Cc1ccc(C(CC(=O)c2ccco2)SCCO)cc1 (configuration not stated)	-8	-2	-1	-3	28*	-5	32*
COc1ccccc1OCCNC(=O)c1ccc(Br)cc1	-6	-5	-12	-8	10	-3	x
c1ccc(CN2CCC3(CC2)Nc2ccccc2S3)cc1	3	9	-5	4	54*	-3	-3
COc1cc(C2c3c([nH]c(=O)[nH]c3=O)Nc3ccc4ccccc4c32)cc(OC)c1OC (configuration not stated)	7	13	1	1	-3	0	x
CCN1/C(=C\C=C(C(C)=O)C(C)=O)Sc2ccccc21	-3	5	8	-2	-47	7	x
Cn1sc2ccccc2c1=O	2	11	-6	13	71*	x	77*
Nc1nc2ccc(S(=O)(=O)N3CCCCC3)cc2s1	2	8	-2	-1	30*	-6	73*
COc1ccc(CN(CCN2CCOCC2)C(=O)c2ccc(F)cc2F)cc1OC	x	0	x	-1	-3	x	x
N#CC1=C2SCN(c3ccc(F)cc3)CN2C(=O)CC1c1cccc(F)c1 (configuration not stated)	-1	7	0	12	27*	8	61*
CC(=O)NC1CCCCN(C(C)C)C1=O (configuration not stated)	x	-5	x	3	-2	x	x
COc1ccc([N+](=O)[O-])cc1NC(=O)CSc1nc(C)cc(C)n1	-5	8	-5	-10	54*	2	45*
CC(=O)NC1=NC(=O)/C(=C/c2cc(C)n(-c3ccc(NC(C)=O)cc3)c2C)S1	-1	-6	1	-1	32*	3	-9
CCN(C(=O)C(C)N1C(=O)/C(=C/c2ccco2)SC1=S)C1CCS(=O)(=O)C1 (configuration not stated)	23	2	2	21	26*	-7	6
O=C1C=CC(=Nc2ccc3c(c2)Cc2cc(F)ccc2-3)O1	-10	-6	4	4	74*	0	87*
CCOC(=O)C1CCN(C2CC(=O)N(c3ccc(OCC)cc3)C2=O)CC1 (configuration not stated)	2	-2	-2	4	45*	6	-6
Cc1ccc([C@@H]2CC=C(C(=O)O)[C@H](c3ccccc3F)N2S(=O)(=O)c2ccc(C)cc2)cc1	-14	2	4	12	1	-5	x
O=C(O)/C(=C\c1ccco1)NC(=O)c1ccc(Br)o1	5	10	0	16	11	-2	x
Cc1cc(C)cc(N(CC(=O)NC2CCC(C)CC2)S(=O)(=O)c2ccccc2)c1 (configuration not stated)	x	-6	x	15	2	x	x
CC(C)Oc1ccc(Br)cc1/C=N\NC(N)=S	-8	10	8	-13	39*	1	11
Cc1nc2scc(-c3ccccc3)c2c(=O)n1N=C1C=CC(=O)C=C1	x	16	-1	10	90*	-1	94*
SMILES	HTRA1 inhibitor	SIAE inh	TCR CD3 inh	mABHD4 FP	PRMT1 inh	ATG4B inhibitor	PRMT1 inh conf
CC(C)(C)c1ccc(-c2nnc3n2N=C(c2ccc(Cl)cc2)CS3)cc1	x	2	x	1	5	x	x
CCC[C@H]1[C@@H](OC(=O)N2CCOCC2)CC[C@@]23CCCN2C(=O)CCC[C@@H]13	x	-1	x	-4	7	x	x
C=CCn1c(SCC(C)=O)nc2scc(-c3ccc(C)o3)c2c1=O	-6	-4	-6	1	25*	-5	10
CCC(C)NC(=O)CN1C(=O)C2CCCCN2C(=O)c2ccccc21 (configuration not stated)	x	-3	x	-1	3	x	x
COC(=O)[C@]12C[C@H](CC(=O)NCCC(C)C)C(=O)N(Cc3cccc4ccccc34)C1=C[C@H](COCc1ccccc1)O[C@@H]2C	x	-5	x	-2	-4	x	x
CCCCCCCCN1C(=O)[C@@H](CC(=O)NCc2cccc3ccccc23)C[C@@]2(C(=O)OC)C1=C[C@H](COCc1ccccc1)O[C@@H]2C	x	-3	x	-14	-4	x	x
COc1ccc(NC(=S)N(CCC(C)C)C2CCN(C(C)C)CC2)cc1Cl	-5	7	5	4	54*	-9	55*
O=[N+]([O-])c1cccc(SSc2cccc([N+](=O)[O-])c2)c1	2	3	-5	2	83*	-4	95*
COc1ccc(C2CC2/C(=N/O)c2ccccc2)cc1 (configuration not stated)	-11	2	5	-7	3	5	x
O=C(NC1=C(Nc2ccc(Cl)cc2)C(=O)c2ccccc2C1=O)c1ccccc1	19	-11	-6	16	0	3	x
C=CC[C@H]1c2ccccc2[C@H]2N3N=Cc4ccccc4[C@H]3[C@H](CCc3ccccc3)C(=O)N2N1C(=O)c1ccccc1	x	-6	x	-11	-1	x	x
CC(=O)c1cccc(OCc2cc(C(=O)N(C)Cc3ccc(C)o3)no2)c1	1	-3	4	2	32*	5	47*
O=[N+]([O-])c1ccc(OCCCN2CCC(C(O)(c3ccccc3)c3ccccc3)CC2)c(Cl)c1	x	0	x	5	-4	x	x
COc1ccc(C2CC(=O)N3CN(c4ccc(C)c(Cl)c4)CSC3=C2C#N)cc1OC (configuration not stated)	-5	-11	-6	9	41*	4	25*
COC[C@H]1CCCN1c1cccc2c1S(=O)(=O)N1CC[C@@H](C1)O2	x	10	x	4	2	x	x
Cc1cc(C)n(CCNC(=O)[C@@H](Cc2ccccc2)NC(=O)[C@H]2O[C@@H](n3ccc(=O)[nH]c3=O)[C@H](O)[C@@H]2O)n1	x	4	-4	2	1	x	x
Cc1[nH]c(-c2ccc3c(c2)OCO3)nc1C(=O)O	0	2	-4	5	-1	-3	x
